For data set [1], the system named is P388. As to the kind of experiment: In vivo activity against P388 Lymphocytic Leukemia in CD2F1 mice at the dose of 12.5 mg/kg, activity expressed as body weight difference. The data set is classed as functional, Mus musculus. The essentials: (§1)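 CD2F1 mice were inoculated with ascitic fluid holding ca. 10^6 P388 cells. Drug was given daily from 24 h after inoculation, from solutions or suspensions made fresh each day, some as a saline suspension. TDS is survivors/initial animals on day 5. BWD is body weight on day 5 minus day 1. %T/C compares median survival of treated and control mice.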

Data set [2] in a line: Effect of pH on the hydrolysis of pyridinium Moity in 0.05 M buffer concentration at the pH 7.4. The format is ADME. The procedure, abridged:
(§2)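 Pyridinium salt in 0.05 M phosphate buffer, pH 6.0–8.0 (set by pH meter), ionic strength 0.25 M, 25 °C. Decrease in the pyridinium UV absorbance maximum followed over time to give pseudo-first-order kobs and half-life.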

Data set [3] can be described thus: Half life at the buffer concentration of 0.02 M. The format is ADME. The essentials:
(§3)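 α-Fluoropyridinium hydrolysis to pyridone in phosphate buffer at 0.02, 0.05 or 0.10 M, pH 6.5 or 8.0, ionic strength […] °C. Pyridinium UV absorbance maximum followed with time to give pseudo-first-order kobs and half-life.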

Data set [4] in a line: Effect of phosphate buffer concentration on the hydrolysis of alpha Fluoropyridinium Moity at the concentration of 0.02M, pH 6.5, 25 degree C. The format is ADME. The essentials: as §3
Data set [5] in a line: Effect of pH on the hydrolysis of pyridinium Moity in 0.05 M buffer concentration at the pH 6.0. The format is ADME. The procedure, abridged: as §2
The next data set relates to MX1. The data set is described as follows: In vivo activity against murine MX-1 tumor system at the dose of 37.5 mg/kg, activity expressed as body weight difference. The data set is classed as functional, Mus musculus.
The nature of data set [6]: Effect of Ionic strength (1.0M NaCl)on the hydrolysis of pyridinium Moity in 0.02 M buffer concentration, pH 7.4,25 degree C. The format is ADME. The procedure, abridged:
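Pyridinium salt in 0.02 M phosphate buffer, pH 7.4, 25 °C, with NaCl varied 0.10–1.0 M. Loss of the pyridinium chromophore's UV absorbance maximum (conversion to pyridone) followed over time. Pseudo-first-order kobs and half-life derived from that decay.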

Data set [7] is described as follows: Effect of phosphate buffer on the hydrolysis of alpha Fluoropyridinium Moity at the concentration of 0.10M, pH 8.0, 25 degree C. The data set is classed as ADME. The procedure, abridged: as §3
The nature of data set [8]: Effect of pH on the hydrolysis of pyridinium Moity in 0.05 M buffer concentration at the pH 7.0. The format is ADME. The procedure, abridged: as §2
Data set [9] can be described thus: In vivo activity against murine M5076 tumor system at the dose of 100 mg/kg, activity expressed as TDS; 6/10. The data set is classed as functional, Mus musculus. The procedure, abridged:
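M5076: ascitic fluid with ca. 10^6 cells inoculated ip into CD2F1 mice. Dosing started 24 h after inoculation and was then given every 4 days for four doses in total, from solutions or suspensions made fresh each day. Toxicity day survivors were scored on day 5. Body weight difference is day 14 minus day 1. %T/C is based on median survival time versus controls.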

Data set [10] deals with L1210. The data set is described as follows: In vivo activity against murine L1210 tumor system at the dose of 100 mg/kg, activity expressed as %T/C. The data set is classed as functional, Mus musculus. The procedure, abridged: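 CD2F1 mice received ca. 10^6 L1210 cells in ascitic fluid ip. Treatment started 24 h after inoculation and was given daily for five doses in total. %T/C compares median survival time of treated and control animals.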

Data set [11] can be described thus: Half life at the pH 4.0. The data set is classed as ADME. Particulars: buffer. The essentials: (§4)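 Bis-carbamate in acetonitrile–water (1:1; buffer added to a 0.5 mg/mL acetonitrile solution), 0.05 M buffer, ionic strength 0.136 (KCl), 25 ± 0.1 °C. Buffers: phosphate pH 2.0; citrate pH 3.0–3.5; succinate pH 4.0; acetate pH 5.0; phosphate pH 6.0–8.0; borate pH 9.0; carbonate pH 10.0. HPLC bis-carbamate peak-area loss, ln(area0/areat) vs time slope = kobs. Duplicates averaged.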

The test system of data set [12] is L1210. The data set is described as follows: In vivo activity against murine L1210 tumor system at the dose of 36 mg/kg, activity expressed as body weight difference; T-C. The data set is classed as functional, Mus musculus. The procedure, abridged: (§5)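 L1210 lymphocytic leukemia: ascitic fluid with ca. 10^6 cells injected ip into CD2F1 mice. Dosing started 24 h after inoculation and was repeated daily for five doses in total, from solutions or suspensions made fresh each day. Toxicity day survivors were scored on day 5. Body weight difference is day 5 minus day 1. %T/C is based on median survival time versus controls.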

The test system of data set [13] is L1210. The data set is described as follows: In vivo activity against murine L1210 tumor system at the dose of 36 mg/kg, activity expressed as %T/C. The data set is classed as functional, Mus musculus. The procedure, abridged: as §5
The test system of data set [14] is L1210. The data set is described as follows: In vivo activity against murine L1210 tumor system at the dose of 21.6 mg/kg, activity expressed as body weight difference; T-C. The format is functional, Mus musculus. The essentials:
as §5

The subject of data set [15] is P388. The data set is described as follows: In vivo activity against P388 Lymphocytic Leukemia in CD2F1 mice at the dose of 25 mg/kg, activity expressed as KE. The format is functional, Mus musculus.
Data set [16] in a line: Half life at the ionic strength. The format is ADME.
In data set [17] the test system is L1210. As to the kind of experiment: In vivo activity against murine L1210 tumor system at the dose of mg/kg, activity expressed as %T/C. The data set is classed as functional, Mus musculus. The essentials: as §5
Data set [18] in a line: In vivo activity against murine M5076 tumor system at the dose of 60 mg/kg, activity expressed as %T/C. The format is functional, Mus musculus.
For data set [19], the system named is L1210. The data set is described as follows: In vivo activity against murine L1210 tumor system at the dose of 100 mg/kg, activity expressed as TDS; 6/6. The data set is classed as functional, Mus musculus. The procedure, abridged:
as §5

Data set [20] can be described thus: Effect of pH on carbamate hydrolysis in 0.05 M buffer concentration at the pH 9.0, 25 degree C. The data set is classed as ADME. The essentials: as §4
Data set [21] in a line: Half life at the buffer concentration of 0.025 M. The format is ADME. The procedure, abridged: (§6)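 Bis-carbamate in acetonitrile–water (1:1), 25 ± 0.1 °C. Citrate buffer at pH 3.0 or phosphate buffer at pH 7.4, at 0.01, 0.025 or 0.05 M, ionic strength 0.136 (KCl). Kinetics followed by HPLC as the decrease in bis-carbamate peak area. The regression slope of ln(area0/areat) vs time gave pseudo-first-order kobs. Duplicates averaged.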

Data set [22] concerns L1210. The data set is described as follows: In vivo activity against murine L1210 tumor system at the dose of 36 mg/kg, activity expressed as TDS; 6/6. The format is functional, Mus musculus. The essentials:
as §5

For data set [23], the system named is P388. As to the kind of experiment: In vivo activity against P388 Lymphocytic Leukemia in CD2F1 mice at the dose of 400 mg/kg, activity expressed as TDS; 2/6. The data set is classed as functional, Mus musculus. The procedure, abridged:
as §1

Data set [24] deals with P388. The data set is described as follows: In vivo activity against P388 Lymphocytic Leukemia in CD2F1 mice at the dose of 100 mg/kg, activity expressed as TDS; 5/6. The data set is classed as functional, Mus musculus. The procedure, abridged: as §1
Data set [25] is described as follows: Half life at the pH 2.0. The data set is classed as ADME. The note with it: buffer. The procedure, abridged:
as §4

A short description of data set [26]: Half life at the pH 5.0. The format is ADME. The note with it: buffer. The essentials: as §4
Data set [27] has as its system L1210. As to the kind of experiment: In vivo activity against murine L1210 tumor system at the dose of 60mg/kg, activity expressed as %T/C. The data set is classed as functional, Mus musculus. The essentials: as §5
A short description of data set [28]: Effect of pH on carbamate hydrolysis in 0.05 M buffer concentration at the pH 4.0, 25 degree C. The data set is classed as ADME. The essentials: as §4
Data set [29] concerns L1210. The data set is described as follows: In vivo activity against murine L1210 tumor system at the dose of 100 mg/kg, activity expressed as body weight difference; T-C. The data set is classed as functional, Mus musculus. The procedure, abridged: as §5
The nature of data set [30]: Effect of pH on carbamate hydrolysis in 0.05 M buffer concentration at the pH 8.0, 25 degree C. The data set is classed as ADME. The essentials: as §4
Data set [31] is described as follows: Half life at the buffer concentration of 0.01 M. The data set is classed as ADME. The procedure, abridged: as §6
The test system of data set [32] is L1210. As to the kind of experiment: In vivo activity against murine L1210 tumor system at the dose of 60 mg/kg, activity expressed as TDS; 6/6. The data set is classed as functional, Mus musculus. The procedure, abridged: as §5

Values joined by “and” are separate entries in the source; they are usually repeats but may differ in a detail not shown here. Equal entries are not always repeated.

A word on the half-life: it is the time in which the quantity being followed falls by half. For the molecule `CC(C)NC(=O)OCc1c(COC(=O)NC(C)C)c(-c2cc[n+](C)c(F)c2)n2c1CCC2.[I-]`, the BWD is -1.3 g in the data set with P388 [1] and 0.3 g with MX1. Besides, the K obs is 0.0337 min⁻¹ in data set [2]; 0.0052 min⁻¹ in data set [4]; 0.0044 min⁻¹ in data set [5]; 0.007 min⁻¹ in [6]; 0.036 min⁻¹ in data set [7]; 0.0208 min⁻¹ in data set [8]. This molecule also displayed a half-life in [3] of 52.5 min. The same molecule returned a TDS in data set [9] of 6.
What is called T/C is the ratio of treated to control. In the case of `CC(C)NC(=O)OCc1c(COC(=O)NC(C)C)c(-c2ccn(C)c(=O)c2)n2c1CCC2`, the T/C was found to be 146% in the data set on L1210 [10]; 135% in the data set with L1210 [13]; 135% in the data set with L1210 [17]; 114% in data set [18]; 141% in the data set with L1210 [27]. Also, the half-life was 46.7 min in data set [11]; 53.5 min in data set [16]; 51.9 min in data set [21]; 2.11 min in [25]; 50 min in [26]. Further, the BWD in the data set with L1210 [12] is -0.3 g; in the data set with L1210 [14], -0.3 g; in the data set with L1210 [29] it was -4.2 g. Also, in the data set on P388 [15], the KE is reported as -0.5. Besides, the T1/2 in data set [16] is 55.89 min and 86.65 min; in [31] it was 19.86 min and 52.31 min. Further, the TDS in the data set with L1210 [19] amounted to 6; with L1210 [22], 6; in the data set on P388 [23], 2; with P388 [24], 5; in the data set with L1210 [32] it was 6. Besides, the K obs is 0.0129 min⁻¹ in data set [20], 0.0149 min⁻¹ in data set [28] and 0.0128 min⁻¹ in data set [30].
